Test results as given in ChEMBL document CHEMBL4261642, “Design, synthesis, and ex vivo evaluation of a selective inhibitor for retinaldehyde dehydrogenase enzymes” (Bioorg Med Chem, 2018).

Tests used:
[1] = target: T1, Retinal dehydrogenase 2 (Gallus gallus, UniProt O93344); assay: Inhibition of N-terminal His6-tagged recombinant chick RALDH2 expressed in Escherichia coli BL21(DE3) cells using RAL as substrate measured after 30 mins in presence of NADH by Morrison's plot analysis
T1 sequence (O93344 whole entry): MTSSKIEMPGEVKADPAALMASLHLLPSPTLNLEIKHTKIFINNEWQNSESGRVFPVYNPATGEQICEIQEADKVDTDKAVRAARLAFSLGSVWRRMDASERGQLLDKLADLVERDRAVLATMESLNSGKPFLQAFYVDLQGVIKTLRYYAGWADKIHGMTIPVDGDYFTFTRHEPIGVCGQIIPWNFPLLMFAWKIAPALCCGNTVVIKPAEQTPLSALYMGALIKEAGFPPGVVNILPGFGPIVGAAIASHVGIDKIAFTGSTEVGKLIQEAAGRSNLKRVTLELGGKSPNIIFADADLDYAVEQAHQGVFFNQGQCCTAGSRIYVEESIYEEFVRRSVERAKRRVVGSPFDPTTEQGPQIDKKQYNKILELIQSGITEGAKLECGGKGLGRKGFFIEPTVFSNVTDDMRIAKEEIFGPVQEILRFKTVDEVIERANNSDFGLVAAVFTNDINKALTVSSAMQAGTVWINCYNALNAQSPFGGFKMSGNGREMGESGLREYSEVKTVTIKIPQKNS
How it was run: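 Ki obtained by fitting the Morrison tight-binding equation to the 20-min pre-incubation retinaldehyde/NADH fluorescence inhibition data. Inputs were enzyme concentration (RALDH1 0.358, RALDH2 0.091, RALDH3 0.355, hRALDH2 0.176 μM), substrate concentration and Km. Triplicates from 3–5 independent experiments.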

[2] = target: T2, Retinal dehydrogenase 2 (Gallus gallus) (UniProt O93344); assay: (§1) Inhibition of N-terminal His6-tagged recombinant chick RALDH2 expressed in Escherichia coli BL21(DE3) cells at 250 nM using RAL as substrate assessed as enzyme recovery preincubated with compound and 250 uM NAD+ up to 80 mins and measured after 30 mins in presence of NAD+ by fluorescence assay; parameters: scale not given: the % may be the effect or the level left
T2 sequence (whole entry): T1 sequence (O93344 whole entry)
How it was run: (§2)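 Chick RALDH2 (91 nM) pre-incubated with 250 nM inhibitor for 0–80 min at 37°C, alone or with 250 μM retinaldehyde or 250 μM NAD+. Reaction then started with the missing substrate and/or cofactor (250 μM retinaldehyde, 4 mM NAD), 30 min at 37°C. Fluorimetric NADH; % activity remaining. Triplicates.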

[3] = target: T2, Retinal dehydrogenase 2 (Gallus gallus); assay: as §1, with “remaining activity” for “enzyme recovery”, “for 10 mins followed by all-trans-retinaldehyde” for “with compound”, “substrate addition” for “250 uM NAD+ up to 80 mins and”; how it was run: as §2
[4] = target: T3, Aldehyde dehydrogenase, mitochondrial (Homo sapiens, UniProt P05091); assay: Inhibition of N-terminal His6-tagged recombinant human mitochondrial ALDH2 using propionaldehyde as substrate preincubated for 20 mins to 1 hr followed by substrate addition and measured for 5 mins in presence of NADH by spectrophotometric assay
T3 sequence (P05091 whole entry): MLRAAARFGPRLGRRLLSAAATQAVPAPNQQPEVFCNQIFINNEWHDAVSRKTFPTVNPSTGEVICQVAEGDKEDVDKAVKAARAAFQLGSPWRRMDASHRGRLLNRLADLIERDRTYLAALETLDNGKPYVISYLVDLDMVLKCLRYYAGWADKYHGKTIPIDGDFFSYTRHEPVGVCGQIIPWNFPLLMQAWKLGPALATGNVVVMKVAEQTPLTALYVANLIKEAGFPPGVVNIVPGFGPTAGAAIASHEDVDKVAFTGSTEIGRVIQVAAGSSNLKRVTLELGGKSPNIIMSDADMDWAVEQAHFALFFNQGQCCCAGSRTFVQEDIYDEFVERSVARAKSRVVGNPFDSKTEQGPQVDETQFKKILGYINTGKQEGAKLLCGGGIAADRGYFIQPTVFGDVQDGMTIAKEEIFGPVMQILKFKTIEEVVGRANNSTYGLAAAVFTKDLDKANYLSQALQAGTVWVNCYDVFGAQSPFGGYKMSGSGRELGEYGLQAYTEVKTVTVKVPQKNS

[5] = target: T2, Retinal dehydrogenase 2 (Gallus gallus); assay: as §1, with “remaining activity” for “enzyme recovery”, “for 5 mins followed by all-trans-retinaldehyde” for “with compound”, “substrate addition” for “250 uM NAD+ up to 80 mins and”; how it was run: as §2
[6] = Inhibition of N-terminal His6-tagged recombinant chick RALDH3 expressed in Escherichia coli BL21(DE3) cells using RAL as substrate preincubated for 20 mins followed by substrate addition and measured after 30 mins in presence of NADH by fluorescence assay; parameters: species or system Gallus gallus
How it was run: (§3)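 Purified His-tagged recombinant enzyme in dialysis buffer with 2 mM DTT. Amounts were chick RALDH1 2 μg (0.358 μM), chick RALDH2 0.5 μg (0.091 μM), chick RALDH3 2 μg (0.355 μM) and human RALDH2 1 μg (0.176 μM). Enzyme pre-incubated 20 min at 37°C with 0–10 μM inhibitor in DMSO. Reaction started with final 4 mM NAD+ in pyrophosphate pH 8.2 buffer plus 250 μM retinaldehyde, 30 min at 37°C. NADH read fluorimetrically (Ex/Em 540/590) against a standard curve. Triplicates, 3–5 experiments.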

[7] = target: T2, Retinal dehydrogenase 2 (Gallus gallus); assay: Inhibition of RALDH2 in living intact choroid isolated from 4 day recovering chick eyes assessed as inhibition of ATRA synthesis at 1 uM after 24 hrs in presence of […]
[8] = species: Gallus gallus; assay: Inhibition of N-terminal His6-tagged recombinant chick RALDH3 expressed in Escherichia coli BL21(DE3) cells at 100 nM using RAL as substrate assessed as Vmax preincubated for 20 mins followed by substrate addition and measured after 30 mins in presence of NADH by fluorescence assay (reference value: 107.3 +/- 15.97 pmol/microM/min)
[9] = target: T4, Retinal dehydrogenase 2 (Homo sapiens, UniProt O94788); assay: Inhibition of N-terminal His6-tagged recombinant human RALDH2 using RAL as substrate preincubated for 20 mins followed by substrate addition and measured after 30 mins in presence of NADH by fluorescence assay; how it was run: as §3
T4 sequence (O94788 whole entry): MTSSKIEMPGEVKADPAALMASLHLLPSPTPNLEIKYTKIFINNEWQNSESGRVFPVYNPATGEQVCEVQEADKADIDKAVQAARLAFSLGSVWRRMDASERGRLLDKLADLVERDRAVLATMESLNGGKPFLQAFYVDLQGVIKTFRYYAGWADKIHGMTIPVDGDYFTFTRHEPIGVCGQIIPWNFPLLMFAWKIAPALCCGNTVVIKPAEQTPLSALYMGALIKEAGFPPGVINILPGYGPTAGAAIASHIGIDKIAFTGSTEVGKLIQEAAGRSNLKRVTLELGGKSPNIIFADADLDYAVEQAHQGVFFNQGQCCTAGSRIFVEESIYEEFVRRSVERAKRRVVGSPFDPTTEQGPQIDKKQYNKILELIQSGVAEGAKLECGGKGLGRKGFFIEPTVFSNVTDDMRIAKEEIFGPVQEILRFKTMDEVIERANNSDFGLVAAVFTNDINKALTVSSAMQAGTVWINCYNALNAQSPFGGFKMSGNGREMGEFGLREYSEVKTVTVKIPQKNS

- Ki [1]: 5.1 nM
- Activity [2]: 52 to 65%
- Activity [3]: 30.4%
- IC50 [4]: Not Active
- Activity [5]: 39.2%
- IC50 [6]: 161 nM
- inhibition [7]: 42%
- IC50 [9]: 191 nM
Compound: CC1=C(/C=C/C(C)=C/C=C/C(C)=C/C(=O)C(Cl)Cl)C(C)(C)CCC1
- Vmax [8]: 68.4 pmol/µM/min
